# Activity calls are given as the source filed them. The calls are words filed in the database; no cut-off is given here.
# Tests used:
# Mus musculus [1] = test: Anticonvulsant activity in ip dosed albino mouse assessed as protection against scPTZ-induced seizures after 0.5 hrs; type: functional
# In short: (§1)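 Male albino mice (20-25 g) given test compounds i.p., suspended in 30% PEG 200, at 0.01 ml/g body weight, at 30, 100 and 300 mg/kg to 1–6 animals. Seizure protection checked 0.5 h and 4 h after dosing. Value is the minimal dose protecting 50% or more of animals.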
# Mus musculus [2] = test: Anticonvulsant activity in ip dosed albino mouse assessed as protection against scPTZ-induced seizures after 4 hrs; type: functional; in short: as §1
# Mus musculus [3] = test: Anticonvulsant activity in ip dosed albino mouse assessed as protection against MES-induced seizures after 4 hrs; type: functional; in short: as §1
# Mus musculus [4] = test: Anticonvulsant activity in ip dosed albino mouse assessed as protection against MES-induced seizures after 0.5 hrs; type: functional; in short: as §1
# [5] = Neurotoxicity against ip dosed albino mouse assessed as inability of animal to maintain equilibrium on rod for 1 min after 4 hrs by rotarod test; conditions: in vivo
# [6] = Neurotoxicity against ip dosed albino mouse assessed as inability of animal to maintain equilibrium on rod for 1 min after 0.5 hrs by rotarod test; conditions: in vivo
# Mus musculus [7] = test: Reduction of immobility time in albino Swiss mouse at 100 mg/kg, ip pretreated for 1 hrs by forced swimming test; type: functional; conditions: route intraperitoneal
Structure (SMILES),ED50 (Mus musculus [1]) [mg/kg],ED50 (Mus musculus [2]),ED50 (Mus musculus [3]),ED50 (Mus musculus [4]) [mg/kg],TD50 at 4 h [5] [mg/kg],TD50 at 0.5 h [6] [mg/kg],Time (Mus musculus [7]) [s]
CCCC(CCC)C(=O)[O-].[Na+] [VALPROATE SODIUM],300,inactive,,,,,
Cc1ccc(/C=C2/N=C(c3ccccc3)N(C(=O)c3ccc(Cl)cc3)NC2=O)cc1,100,100 mg/kg,300 mg/kg,100,,,
COc1ccc(/C=C2/N=C(c3ccccc3)N(C(=O)c3ccc(Cl)cc3)NC2=O)cc1,100,300 mg/kg,inactive,100,300,300,
O=C1NN(C(=O)c2ccc(F)cc2)C(c2ccccc2)=N/C1=C/c1ccc(O)cc1,300,inactive,inactive,300,,,
COc1ccc(/C=C2/N=C(c3ccccc3)N(C(=O)c3ccc(C)cc3)NC2=O)cc1,30,30 mg/kg,100 mg/kg,100,300,300,151.5
O=C1NC(=O)C(c2ccccc2)(c2ccccc2)N1 [PHENYTOIN],,,30 mg/kg,30,,,
NC(=O)N1c2ccccc2C=Cc2ccccc21 [CARBAMAZEPINE],,,,,,,169
Cc1ccc(C(=O)N2NC(=O)/C(=C\c3ccc(O)cc3)N=C2c2ccccc2)cc1,100,300 mg/kg,100 mg/kg,30,,,147.33
Cc1ccc(/C=C2/N=C(c3ccccc3)N(C(=O)COc3ccccc3)NC2=O)cc1,300,inactive,300 mg/kg,300,,,
Cc1ccc(/C=C2/N=C(c3ccccc3)N(C(=O)c3ccc(C)cc3)NC2=O)cc1,30,30 mg/kg,100 mg/kg,100,,300,145.83
O=C1NN(C(=O)c2ccccc2Cl)C(c2ccccc2)=N/C1=C/c1ccccc1Cl,30,100 mg/kg,30 mg/kg,30,300,300,148.17
Cc1ccc(/C=C2/N=C(c3ccccc3)N(C(=O)Cc3ccc(Cl)cc3)NC2=O)cc1,100,300 mg/kg,300 mg/kg,100,300,300,
O=C1NN(C(=O)c2ccc(Cl)cc2)C(c2ccccc2)=N/C1=C/c1ccccc1,100,300 mg/kg,300 mg/kg,100,300,300,

# — ChEMBL document CHEMBL1240430, “Design & synthesis of 2-(substituted aryloxy)-5-(substituted benzylidene)-3-phenyl-2,5-dihydro-1H-[1,2,4] triazin-6-one as potential anticonvulsant agents” (Eur J Med Chem, 2010)
